Reference: ChEMBL document CHEMBL4257467, “Synthesis and pharmaceutical characterization of site specific mycophenolic acid-modified Xenopus glucagon-like peptide-1 analogs” (Medchemcomm, 2018)
The source made the active and inactive calls. *1 amine or outer side, *2 acyl side, *3 side chain or, on linkers, in order; H or OH if unused. Side-chain parts run from the residue outwards. The star is where a group is joined. Mycophenolyl = COc1c(C)c2c(c(O)c1C/C=C(\C)CCC(=O)*)C(=O)OC2; γGlu = O=C(O)[C@H](CCC(=O)[*:2])N[*:1]; 12Ado = NCCCCCCCCCCCC(=O)O

Tests used:
[1] = biological target: Glucagon-like peptide 1 receptor (Homo sapiens, UniProt P43220); test: Agonist activity at human GLP1 receptor expressed in HEK293 cells assessed as increase in cAMP level after 30 mins by HTRF method; assay type: functional, cell-based
Chain of Glucagon-like peptide 1 receptor (P43220 whole entry): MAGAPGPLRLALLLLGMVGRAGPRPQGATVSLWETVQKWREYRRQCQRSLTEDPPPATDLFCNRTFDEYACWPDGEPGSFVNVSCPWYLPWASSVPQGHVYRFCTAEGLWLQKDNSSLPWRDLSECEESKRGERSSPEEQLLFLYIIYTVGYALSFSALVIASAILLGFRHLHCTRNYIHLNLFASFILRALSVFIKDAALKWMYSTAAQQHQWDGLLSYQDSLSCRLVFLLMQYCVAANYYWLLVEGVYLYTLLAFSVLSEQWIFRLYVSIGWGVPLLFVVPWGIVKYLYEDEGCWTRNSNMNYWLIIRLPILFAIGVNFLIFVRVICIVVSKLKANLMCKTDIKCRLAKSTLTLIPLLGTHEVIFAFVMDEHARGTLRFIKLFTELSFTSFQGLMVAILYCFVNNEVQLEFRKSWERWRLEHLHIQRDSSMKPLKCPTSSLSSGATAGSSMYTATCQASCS
Procedure, shortened: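 HEK293 cells stably expressing human GLP-1 receptor, thawed, suspended in DMEM with 20 mM HEPES, 2 mM L-Glu, 0.5% FBS, 1% pen-strep. Compounds dissolved in DMSO, diluted in assay buffer to 1 × 10−13–1 × 10−6 M final, 30 min at 37 °C in 5% CO2. cAMP read by HTRF. EC50 as means ± SD of three individual experiments, n = 3.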

Mus musculus [2] = test: Antidiabetic activity in Kunming mouse assessed as reduction in blood glucose level at 25 nmol/kg, ip pretreated for 30 mins followed by glucose-challenge and measured after 15 to 120 mins by IPGTT; assay type: functional, organism-based
Procedure, shortened: (§1)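 Male Kunming mice (20–25 g, n = 6) fasted overnight. Peptide or saline 25 nmol kg−1 ip at −30 min, ip glucose 2 g kg−1 at 0 min. Tail-vein blood glucose by glucometer at −30, 0, 15, 30, 60 and 120 min. Glucose AUC0–120min calculated; means ± SD.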

Mus musculus [3] = test: Antidiabetic activity in Kunming mouse assessed as reduction in blood glucose AUC at 25 nmol/kg, ip pretreated for 30 mins followed by glucose-challenge and measured after 15 to 120 mins by IPGTT; assay type: functional, organism-based; procedure, shortened: as §1
Albumin = Albumin (Homo sapiens, UniProt P02768); test: Binding affinity to human serum albumin after 60 mins by ultrafiltration-based HPLC analysis; assay type: ADME; conditions: human serum albumin, read-out: PB (converted)
Chain of Albumin (P02768 whole entry): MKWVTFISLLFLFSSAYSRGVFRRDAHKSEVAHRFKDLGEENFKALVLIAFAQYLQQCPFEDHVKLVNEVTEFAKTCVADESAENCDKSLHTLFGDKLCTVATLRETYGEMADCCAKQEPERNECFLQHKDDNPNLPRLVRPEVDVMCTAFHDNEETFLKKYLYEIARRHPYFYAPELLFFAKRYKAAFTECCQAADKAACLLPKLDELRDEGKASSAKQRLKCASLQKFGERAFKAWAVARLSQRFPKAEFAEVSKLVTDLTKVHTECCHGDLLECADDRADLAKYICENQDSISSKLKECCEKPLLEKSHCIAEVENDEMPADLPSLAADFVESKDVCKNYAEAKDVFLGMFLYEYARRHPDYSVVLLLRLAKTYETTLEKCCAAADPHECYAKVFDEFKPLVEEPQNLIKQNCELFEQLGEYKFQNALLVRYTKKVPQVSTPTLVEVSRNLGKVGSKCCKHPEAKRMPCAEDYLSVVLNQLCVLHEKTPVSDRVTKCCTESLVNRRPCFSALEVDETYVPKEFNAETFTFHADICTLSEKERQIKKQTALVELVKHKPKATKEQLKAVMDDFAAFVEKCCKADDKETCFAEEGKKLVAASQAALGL
Procedure, shortened: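 Peptide in PBS pH 7.4 (100 μg ml−1) mixed with HSA (10 mg ml−1 in PBS), incubated 60 min at 37 °C. Ultrafiltration through 30 kDa cutoff filter, 30 min at 3500 rpm. Free compound in filtrate by HPLC. Membrane adsorption checked (<4%). Repeated three times.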

[4] = Half life in Sprague-Dawley rat plasma at 0.5 mL by LC-MS/MS analysis; assay type: ADME, cell-free; conditions: Sprague-Dawley
Procedure, shortened: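 Plasma from male Sprague-Dawley rats (200–250 g). Peptide in PBS pH 7.4 added to initial 1000 ng ml−1 and incubated at 37 °C for 48 h. Samples at 2, 4, 8, 12, 24, 36, 48 h precipitated with acetonitrile containing 2% formic acid, centrifuged, analysed by LC-MS/MS in MRM mode. Degradation curves in triplicate.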

Mus musculus [5] = test: Hypoglycemic activity in C57BL/6J m+/+ Lepr db mouse assessed as blood glucose level at 25 nmol/kg, ip pretreated for 30 mins followed by glucose challenge and measured after 15 mins by IPGTT; assay type: functional
Procedure, shortened: (§2)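 Male db/db mice (30–40 g, 9 weeks, n = 6) fasted 18 h. Saline or peptide 25 nmol kg−1 ip at −30 min, ip glucose 1 g kg−1 at 0 min. Tail-vein glucose by glucometer at −30, 0, 10, 15, 30, 45, 60, 120 min. Plasma insulin by mouse insulin ELISA. AUC0–120min for glucose and insulin calculated; means ± SD.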

Mus musculus [6] = test: Hypoglycemic activity in C57BL/6J m+/+ Lepr db mouse assessed as blood glucose AUC (0 to 120 mins) at 25 nmol/kg, ip pretreated for 30 mins followed by glucose challenge by IPGTT; assay type: functional, organism-based; procedure, shortened: as §2
Mus musculus [7] = test: Antidiabetic activity in C57BL/6J m+/+ Lepr db mouse assessed as plasma insulin level at 25 nmol/kg, ip pretreated for 30 mins followed by glucose challenge and measured after 15 mins by ELISA; assay type: functional; procedure, shortened: as §2
Mus musculus [8] = test: Antidiabetic activity in C57BL/6J m+/+ Lepr db mouse assessed as increase in plasma insulin AUC (0 to 120 mins) at 25 nmol/kg, ip pretreated for 30 mins followed by glucose challenge by ELISA; assay type: functional, organism-based; procedure, shortened: as §2
Mus musculus [9] = test: Hypoglycemic activity in C57BL/6J m+/+ Lepr db mouse assessed as reduction in fasting blood glucose level at 25 nmol/kg, ip pretreated for 30 mins followed by glucose challenge at 6 hrs interval for 24 hrs and measured up to 3 hrs by OGTT; assay type: functional, organism-based
Procedure, shortened: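 Male db/db mice (30–40 g, 9 weeks, n = 6) fasted 18 h, given saline or peptide 25 nmol kg−1 ip at −0.5 h. Oral glucose 1.5 g kg−1 at 0 h, repeated every 6 h (6, 12, 18 h) over 24 h. Blood glucose by glucometer at 0, 0.25, 0.5, 1, 2 and 3 h after each load.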

Mus musculus [10] = test: Hypoglycemic activity in non-fasting C57BL/6J m+/+ Lepr db mouse assessed as rebound time from the lowest glucose level (12 mmol/L) to diabetic glucose level (>15 mmol/L) at 25 nmol/kg, ip by glucometric method; assay type: functional
Procedure, shortened: (§3)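 Non-fasting male db/db mice (30–40 g, 9 weeks, n = 6) with free food and water. Single ip dose at 0 h: liraglutide 25 nmol kg−1, test peptides 25 or 100 nmol kg−1, or saline. Blood glucose by glucometer at 0, 2, 4, 6, 12, 24, 48 h. Rebound time to >15 mmol L−1 and AUC0–48h derived; means ± SD.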

Mus musculus [11] = test: Hypoglycemic activity in non-fasting C57BL/6J m+/+ Lepr db mouse assessed as rebound time from the lowest glucose level (12 mmol/L) to diabetic glucose level (>15 mmol/L) at 100 nmol/kg, ip by glucometric method; assay type: functional; procedure, shortened: as §3
Mus musculus [12] = test: Hypoglycemic activity in non-fasting C57BL/6J m+/+ Lepr db mouse assessed as reduction in blood glucose AUC (0 to 48 hrs) at 25 to 100 nmol/kg, ip by glucometric method; assay type: functional, organism-based; procedure, shortened: as §3
Mus musculus [13] = test: Antidiabetic activity in C57BL/6J m+/+ Lepr db mouse assessed as reduction in glycated hemoglobin level at 50 nmol/kg, ip administered once daily for 5 weeks relative to control; assay type: functional; set-up: scale not given: the % may be the effect or the level left
Mus musculus [14] = test: Antidiabetic activity in C57BL/6J m+/+ Lepr db mouse assessed as non-fasting blood glucose levels at 50 nmol/kg, ip administered once daily for 5 weeks measured every 4 days during compound dosing; assay type: functional
Mus musculus [15] = test: Antidiabetic activity in C57BL/6J m+/+ Lepr db mouse assessed as increase in non-fasting plasma insulin levels at 50 nmol/kg, ip administered once daily for 5 weeks measured every 4 days during compound dosing; assay type: functional, organism-based
Mus musculus [16] = test: Antidiabetic activity in C57BL/6J m+/+ Lepr db mouse assessed as reduction in body weight gain at 50 nmol/kg, ip administered once daily for 5 weeks measured every 4 days during compound dosing relative to control; assay type: functional; set-up: scale not given: the % may be the effect or the level left
Mus musculus [17] = test: Antidiabetic activity in C57BL/6J m+/+ Lepr db mouse assessed as reduction in food intake at 50 nmol/kg, ip administered once daily for 5 weeks measured every 4 days during compound dosing; assay type: functional, organism-based
Mus musculus [18] = test: Antidiabetic activity in C57BL/6J m+/+ Lepr db mouse assessed as change in blood glucose level at 50 nmol/kg, ip administered once daily for 5 weeks followed by glucose challenge measured after 15 to 120 mins by IPGTT; assay type: functional, organism-based
Mus musculus [19] = test: Antidiabetic activity in C57BL/6J m+/+ Lepr db mouse assessed as reduction in blood glucose AUC (0 to 120 mins) at 50 nmol/kg, ip administered once daily for 5 weeks followed by glucose challenge by IPGTT; assay type: functional, organism-based
Mus musculus [20] = test: Antidiabetic activity in C57BL/6J m+/+ Lepr db mouse assessed as serum triglyceride level at 50 nmol/kg, ip administered once daily for 5 weeks (reference value: 2.3 +/- 0.3 mmol/L); assay type: functional
Mus musculus [21] = test: Antidiabetic activity in C57BL/6J m+/+ Lepr db mouse assessed as serum total cholesterol level at 50 nmol/kg, ip administered once daily for 5 weeks (reference value: 6.5 +/- 0.4 mmol/L); assay type: functional
Mus musculus [22] = test: Antidiabetic activity in C57BL/6J m+/+ Lepr db mouse assessed as serum LDL-cholesterol level at 50 nmol/kg, ip administered once daily for 5 weeks (reference value: 2.2 +/- 0.3 mmol/L); assay type: functional
Mus musculus [23] = test: Toxicity in C57BL/6J m+/+ Lepr db mouse assessed as HDL-cholesterol level at 50 nmol/kg, ip administered once daily for 5 weeks (reference value: 1.7 +/- 0.3 mmol/L); assay type: organism-based; conditions: in vivo, 840 h
Mus musculus [24] = test: Hepatotoxicity in C57BL/6J m+/+ Lepr db mouse assessed as serum ALT level at 50 nmol/kg, ip administered once daily for 5 weeks (reference value: 61.4 +/- 10 IU/L); assay type: toxicity, organism-based; conditions: in vivo, 840 h
Mus musculus [25] = test: Hepatotoxicity in C57BL/6J m+/+ Lepr db mouse assessed as serum AST level at 50 nmol/kg, ip administered once daily for 5 weeks (reference value: 75 +/- 7.4 IU/L); assay type: toxicity, organism-based; conditions: in vivo, 840 h

EC50 [1]: 3.1 nM | fraction unbound at 1 h (Albumin): 0.146 | half-life [4]: 2390 min
Substance: H-HGEGTYTNDVTEYLEEEAAK([γGlu-12Ado-Mycophenolyl])EFIEWLIKGKPSSGAPPSKKKKKK-OH
Activity (Mus musculus [2]): Active | Activity (Mus musculus [3]): Active | Activity (Mus musculus [5]): 1.07e+07 nmol/L | Activity (Mus musculus [6]): Active | Activity (Mus musculus [7]): 18 mIU/L | Activity (Mus musculus [8]): Active | Activity (Mus musculus [9]): Active | Time (Mus musculus [10]): 23.8 h | Time (Mus musculus [11]): 38.4 h | Activity (Mus musculus [12]): Active | Activity (Mus musculus [13]): 6.7% | Activity (Mus musculus [14]): 11.2 to 14.9 mmol/L | Activity (Mus musculus [15]): Active | Activity (Mus musculus [16]): 55% | Activity (Mus musculus [17]): Active | Activity (Mus musculus [18]): Active | Activity (Mus musculus [19]): Active | Activity (Mus musculus [20]): 1.4 mmol/L | Activity (Mus musculus [21]): 4.5 mmol/L | Activity (Mus musculus [22]): 1.4 mmol/L | Activity (Mus musculus [23]): 1.6 mmol/L | Activity (Mus musculus [24]): 56.9 IU/L | Activity (Mus musculus [25]): 62.4 IU/L
